Data on one compound can be found in ChEMBL document CHEMBL4266027, “Cyanobufalins: Cardioactive Toxins from Cyanobacterial Blooms” (J Nat Prod, 2018).

For one data set, the system named is MCF7. The experiment in a line: Cytotoxicity against human MCF7 cells assessed as decrease in cell viability after 72 hrs by MTS assay. The data set is classed as functional, cell-based. The settings on record: MCF7, 72 h. The method, boiled down:
(§1)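 Cell proliferation assay using the MTS reagent. Compounds were tested as a dilution series, and EC50 values were derived from the concentration–response data.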

The test system of data set [1] is Cardiac muscle cell. Description: Toxicity in human inducible pluripotent stem cell derived cardiomyocytes assessed as change in beating amplitude at 0.32 nM after 24 hrs. The conditions noted are these: 0.00032 µM. The data set is classed as cell-based. The method, boiled down: (§2)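 Human iPSC-derived cardiomyocytes (Cor.4U) were grown to stable beating cultures and monitored by impedance in real time with 20 s recordings. Compounds were given as a dilution series from 0.32 nM to 5 μM, dosed twice 24 h apart, with monitoring over 48 h. Beating amplitude was taken from each negative peak to the following positive peak and reported as % change.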

Data set [2] deals with Cardiac muscle cell. The experiment in a line: Toxicity in human inducible pluripotent stem cell derived cardiomyocytes assessed as change in beating amplitude at 0.32 nM after 33 mins. It counts as cell-based. The settings on record: 0.55 h, 0.00032 µM. Put shortly: as §2
The test system of another data set is A549. The experiment in a line: Cytotoxicity against human A549 cells assessed as decrease in cell viability after 72 hrs by MTS assay. The conditions noted are these: A549, 72 h. It counts as functional, cell-based. The method, boiled down:
as §1

For data set [3], the system named is Cardiac muscle cell. The experiment in a line: Toxicity in human inducible pluripotent stem cell derived cardiomyocytes assessed as change in beating amplitude at 1.6 nM after 48 hrs. The settings on record: 0.0016 µM. The data set is classed as cell-based. Put shortly: as §2
The next data set concerns HepG2. Description: Cytotoxicity against human HepG2 cells assessed as decrease in cell viability after 72 hrs by MTS assay. The data set is classed as functional, cell-based. The settings on record: HepG2, 72 h. Put shortly: as §1
The subject of data set [4] is Cardiac muscle cell. Description: Toxicity in human inducible pluripotent stem cell derived cardiomyocytes assessed as change in beating amplitude at 8 nM after 4 hrs. The data set is classed as cell-based. The conditions noted are these: 0.008 µM. Put shortly: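 Cor.4U hiPSC-derived cardiomyocytes grown to stable beating cultures, then monitored by impedance in RTCA Cardio plates with 20 s recordings. Compounds tested as a dilution series from 0.32 nM to 5 μM, dosed twice 24 h apart, followed over 48 h. Beating amplitude is taken from each negative peak to the next positive peak and reported as percent change.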

For the next data set, the system named is HUVEC. The experiment in a line: Cytotoxicity against human HUVEC cells assessed as decrease in cell viability after 72 hrs by MTS assay. The data set is classed as cell-based. The method, boiled down: as §1
Another data set concerns MES-SA/Dx5. The experiment in a line: Cytotoxicity against human MES-SA/Dx5 cells assessed as decrease in cell viability after 72 hrs by MTS assay. It counts as functional, cell-based. The conditions noted are these: MES-SA/Dx5, 72 h. Put shortly:
as §1

For the next data set, the system named is DU-145. Description: Cytotoxicity against human DU145 cells assessed as decrease in cell viability after 72 hrs by MTS assay. It counts as functional, cell-based. The settings on record: DU-145, 72 h. The method, boiled down:
as §1

The subject of data set [5] is Cardiac muscle cell. Description: Toxicity in human inducible pluripotent stem cell derived cardiomyocytes assessed as change in beating amplitude at 8 nM after 24 hrs. It counts as cell-based. The settings on record: 0.008 µM. Put shortly:
as §2

Data set [6] is described as follows: Cytotoxicity against human LOX cells assessed as decrease in cell viability after 72 hrs by MTS assay. It counts as functional, cell-based. Put shortly:
as §1

The test system of data set [7] is Cardiac muscle cell. Description: Toxicity in human inducible pluripotent stem cell derived cardiomyocytes assessed as change in beating amplitude at 1.6 nM after 24 hrs. The settings on record: 0.0016 µM. It counts as cell-based. Put shortly:
as §2

Another data set deals with HT-1080. The experiment in a line: Cytotoxicity against human HT1080 cells assessed as decrease in cell viability after 72 hrs by MTS assay. It counts as functional, cell-based. The settings on record: HT-1080, 72 h. The method, boiled down: as §1

In the case of `CC1(C)[C@@H](OC(N)=O)C=C[C@]2(C=O)[C@H]3CC[C@]4(C)[C@@H](c5ccc(=O)oc5)[C@@H](Cl)C[C@]4(O)C3=CC[C@@H]12`, the 50% effective concentration (EC50) in the data set with MCF7 was found to be 15 nM; in the data set on A549, 3.7 nM; in the data set on HepG2, 5.8 nM; in the data set with HUVEC, 9.7 nM; in the data set on MES-SA/Dx5 it was 5.8 nM; in the data set with DU-145 it was 5.2 nM. Also, the EC50 in data set [6] was found to be 3.7 nM; in the data set with HT-1080 it was 5.4 nM. The Activity with Cardiac muscle cell [1] was 30%; in the data set on Cardiac muscle cell [2], 0.7%; with Cardiac muscle cell [3], -20%; in the data set on Cardiac muscle cell [4] it was -19%; with Cardiac muscle cell [5], -59%; with Cardiac muscle cell [7] it was 2.8%.
